Screening data as filed in PubChem.
PDI inh: PDI (human) enzyme inhibition; AID 588391; P07237; PDI insulin aggregation turbidity, A650, 90 min; inhibition, % at 10 µM; hit rate 0.052% among 350,000;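 active = mean inhibition across replicates of 30% or more, whatever share of single replicates reach that level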
ERp5 block: ERp5 (human) disulfide isomerase inhibition | hit rate 0.05% among 350,000 | Q15084 | inhibition, % at 9.99 µM | AID 651711 | ERp5 insulin aggregation, absorbance 650 nm, 90 min;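 active = mean replicate inhibition above about 25%, with every replicate also reaching it, limit read from the data, passing the limit was not always enough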
Target sequence (Q15084 whole entry, looked up): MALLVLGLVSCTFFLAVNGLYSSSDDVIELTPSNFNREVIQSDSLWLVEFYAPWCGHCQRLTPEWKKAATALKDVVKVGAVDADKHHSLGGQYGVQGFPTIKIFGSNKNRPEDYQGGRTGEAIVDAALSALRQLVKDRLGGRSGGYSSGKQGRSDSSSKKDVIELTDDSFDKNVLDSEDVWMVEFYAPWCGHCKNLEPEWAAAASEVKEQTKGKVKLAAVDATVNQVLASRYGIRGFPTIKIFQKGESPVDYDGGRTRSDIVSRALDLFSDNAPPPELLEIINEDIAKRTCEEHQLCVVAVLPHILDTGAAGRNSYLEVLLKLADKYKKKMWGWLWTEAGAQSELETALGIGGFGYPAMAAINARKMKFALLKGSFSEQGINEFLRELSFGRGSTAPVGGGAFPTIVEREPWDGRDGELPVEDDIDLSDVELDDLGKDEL
Cneo AK release: Cryptococcus neoformans lysis via adenylate kinase release. lysis activity, % at 15 µM. C. neoformans lysis, adenylate kinase release luminescence, 4 h; normalised: neutral wells 0, clomiphene wells 100. hit rate 0.2% among 360,000. AID 651654;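 active = mean lysis activity across replicates of at least 80%, whatever share of replicates individually reach that level; inactive = mean lysis activity below 80%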
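Material: C. neoformans cells | Amount: Yeast cell density of 5 × 10^6 cells/mL | Medium: Fresh YPD growth medium | Dosing: Single dose | Times: Static 4 h at 37 °C with compound, 1 h detection | Detection: AK luminescence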
miR122 inh: inhibitors of miR-122 in Huh7 cells. Huh7 miR-122 Renilla luciferase sensor, 48 h; neutral wells = 0, positive control = 100. activation (reporter increase), % at 12.5 µM. hit rate 0.3% among 340,000. AID 602342;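 active = mean replicate activation score at least 90 and every replicate individually at or above 90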;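 note: higher luciferase means less miR-122 activity so hits act as miR-122 inhibitors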
PvdQ acylase: P. aeruginosa PvdQ acylase inhibition. AID 488965. hit rate 0.063% among 340,000. inhibition, % at 10 µM. purified PvdQ acylase, fluorescence plate reader; in the data active = inhibition above about 30%, passing the limit was not always enough
PglD DTNB: blocks C. jejuni PglD acetyltransferase activity. purified PglD enzyme, DTNB colorimetric CoA detection. inhibition, % at 12.5 µM. AID 602405. hit rate 0.098% among 360,000; in the data active = inhibition above about 16%, passing the limit was not always enough
Large screens that a line does not name were inactive; ! = not active in a repeat; [ ] = another dose, or the depositor's remark. In the library only some 0.58% were active in any assay of this set; here they are far more common.

CCC(=O)N(C)C[C@H]1Oc2cc(-c3ccccc3)ccc2S(=O)(=O)N([C@H](C)CO)C[C@H]1C	Cneo AK release 89 (no result: PDI inh, PvdQ acylase)
CN(C)C(=O)C[C@H]1C=C[C@H](NS(=O)(=O)c2ccccc2)[C@H](CO)O1	none (no result: PDI inh, PvdQ acylase)
COc1ccccc1-c1cnc2c(c1)C(=O)N([C@H](C)CO)C[C@@H](C)[C@H](CN(C)Cc1cncnc1)O2	Cneo AK release 82.0 (no result: PDI inh, PvdQ acylase)
C[C@@H]1CCCCO[C@H](CN(C)C(=O)C2CCCCC2)[C@H](C)CN([C@@H](C)CO)C(=O)c2cc(NS(=O)(=O)c3cccs3)ccc2O1	none (no result: PDI inh, PvdQ acylase)
COc1ccccc1CNC(=O)C[C@H]1CC[C@@H]2[C@H](COC[C@H](O)CN2C(=O)Nc2ccc(F)cc2)O1	none (no result: PDI inh, PvdQ acylase)
Cc1ccc([N+](=O)[O-])cc1N(CC(=O)Nc1ccc(S(=O)(=O)Nc2cccc(C(F)(F)F)c2)cc1)S(C)(=O)=O	miR122 inh 123.1 (no result: ERp5 block)
COCC(=O)N(C)C[C@@H]1Oc2ncc(C#CCC3CCCC3)cc2C(=O)N([C@@H](C)CO)C[C@H]1C	Cneo AK release 103 (no result: PDI inh, PvdQ acylase)
COCC(=O)N(C)C[C@@H]1Oc2cc(C#CC(C)(C)O)ccc2S(=O)(=O)N([C@H](C)CO)C[C@@H]1C	ERp5 block 61 (no result: PDI inh, miR122 inh, PvdQ acylase)
Oc1ccc(Cl)cc1C1=NNC(c2cccs2)C1 (configuration not stated)	PvdQ acylase 34.1
C[C@H](CO)N1C[C@H](C)[C@H](CN(C)Cc2cccnc2)Oc2ncc(C#CC3(O)CCCC3)cc2C1=O	Cneo AK release 97.9 (no result: PDI inh, PvdQ acylase)
CO[C@@H](CN(C)C(=O)c1cnccn1)[C@H](C)CN([C@@H](C)CO)S(=O)(=O)c1ccc(F)cc1	none (no result: PDI inh, miR122 inh, PvdQ acylase)
COc1cc(/C=C2\CC/C(=C\c3cc(OC)c(O)c(OC)c3)C2=O)cc(OC)c1O	none (no result: Cneo AK release, miR122 inh, PglD DTNB)
CCc1c(C(=O)Nc2cc(C)cc(C)c2)[nH]c(C)c1C(C)=O	miR122 inh 120.9 (no result: ERp5 block, Cneo AK release, PglD DTNB)
O=C(Nc1cccnc1)c1cc(-c2ccccc2)on1	none (no result: ERp5 block)
C[C@@H]1CN([C@H](C)CO)C(=O)c2cc(C#CC(C)(C)O)cnc2O[C@@H]1CN(C)Cc1cncnc1	Cneo AK release 84.9 (no result: PDI inh, PvdQ acylase)
O=C(Nc1ccccc1)N1C[C@H]2[C@@H](c3ccccc31)[C@@H](CO)N2C(=O)c1ccccn1	miR122 inh 132[16.7 µM] (no result: PDI inh, PvdQ acylase)
O=C(/C=C/c1ccc(N2CCCCC2)c([N+](=O)[O-])c1)c1ccc(O)cc1	PDI inh 85
C[C@@H]1CCCCO[C@@H](CN(C)C(=O)CCCN(C)C)[C@@H](C)CN([C@H](C)CO)C(=O)c2cc(NC(=O)Cc3ccccc3)ccc2O1	Cneo AK release 103.8 (no result: PDI inh, PvdQ acylase)
O=C(NCC1CCCCC1)c1cc(S(=O)(=O)N2CCCCC2)ccc1Cl	none
COc1cccc(C(=O)Nc2ccc3c(c2)C(=O)N(C)C[C@@H](OC)[C@@H](C)CN(C(=O)C2CCCC2)[C@H](C)CO3)c1	none (no result: PDI inh, PvdQ acylase)
C[C@@H]1CCCCO[C@H](CN(C)C(=O)CCCN(C)C)[C@@H](C)CN([C@H](C)CO)C(=O)c2cc(NC(=O)Cc3ccccc3)ccc2O1	Cneo AK release 115.6 (no result: PDI inh, PvdQ acylase)
CN(C[C@@H]1N[C@H](CO)[C@@H]1c1ccc(-c2cccc(F)c2)cc1)S(C)(=O)=O	none (no result: PDI inh, PvdQ acylase)
Fc1ccccc1Cn1cc(C(=S)N2CCOCC2)c2ccccc21	miR122 inh 247
O=C(COc1ccccc1)OCC(=O)c1ccc(S(=O)(=O)N2CCCCC2)cc1	PvdQ acylase 40
Cc1noc(C)c1S(=O)(=O)N(C)C[C@@H]1OCCCC[C@@H](C)Oc2ccc(NS(C)(=O)=O)cc2C(=O)N([C@H](C)CO)C[C@@H]1C	none (no result: PDI inh, PvdQ acylase)
COc1ccc(NS(=O)(=O)c2cc(NC(=O)c3ccc(=O)[nH]c3)ccc2N2CCCC2)cc1	miR122 inh 155
C[C@@H]1CCCCO[C@H](CN(C)C(=O)c2ccncc2)[C@@H](C)CN([C@@H](C)CO)C(=O)c2cc(NC(=O)Cc3ccccc3)ccc2O1	none (no result: PDI inh, PvdQ acylase)
CCOc1cc(C)c(Cl)cc1S(=O)(=O)NC1CC(C)(C)NC(C)(C)C1	miR122 inh 181 (no result: ERp5 block, Cneo AK release, PglD DTNB)
CN1[C@H](C(=O)N2CCCCC2)[C@@H](CO)[C@@H]2Cn3c(ccc(/C=C/c4ccccc4)c3=O)[C@@H]21	none (no result: PDI inh, PvdQ acylase)
C[C@@H](O)C#Cc1ccc([C@@H]2[C@H]3CN(CC4CC4)CCCCN3[C@H]2CO)cc1	Cneo AK release 114.6 (no result: PDI inh, PvdQ acylase)
COc1ccc2c3c(n(C)c2c1)[C@@H](CO)N(Cc1ccccc1OC)CC31CCN(C(=O)C2CC2)CC1	none (no result: PDI inh, Cneo AK release, miR122 inh, PvdQ acylase, PglD DTNB)
COc1ccccc1C(C#N)c1cccc(Cl)n1 (configuration not stated)	PvdQ acylase 116.3
O=C(Nc1ccc2c(c1)OCCO2)C1CCN(S(=O)(=O)c2ccccc2)CC1	miR122 inh 177.1
C[C@@H]1CN([C@@H](C)CO)C(=O)c2cc(NS(=O)(=O)c3ccc(F)cc3)ccc2O[C@H]1CN(C)S(=O)(=O)c1ccccc1	none (no result: PDI inh, ERp5 block, PvdQ acylase)
O=C(C[C@@H]1CC[C@H](NC(=O)Cc2ccccn2)[C@@H](CO)O1)NCCCN1CCOCC1	none (no result: PDI inh, miR122 inh, PvdQ acylase)
CCC(=O)N[C@@H]1CC[C@H](CCn2cc(CN(C)C)nn2)O[C@@H]1CO	none (no result: PDI inh, miR122 inh, PvdQ acylase)
CN(C)c1ccc(C(C#N)c2ccccc2)nn1 (configuration not stated)	none
Cc1ccccc1-c1cnc2c(c1)C(=O)N([C@H](C)CO)C[C@@H](C)[C@H](CN(C)Cc1ccccc1F)O2	miR122 inh 121.2[16.7 µM] (no result: PDI inh, PvdQ acylase)
O=C(Nc1cccc(F)c1)N[C@H]1CC[C@@H](CCNS(=O)(=O)c2cccc(Cl)c2)O[C@@H]1CO	Cneo AK release 105.8 (no result: PDI inh, miR122 inh, PvdQ acylase)
CCNC(=O)C[C@H]1CC[C@@H]2[C@H](COC[C@@H](O)CN2C(=O)Nc2ccc3c(c2)OCO3)O1	none (no result: PDI inh, PvdQ acylase)
Cc1c(O)ccc2c(CN3CCN(C/C=C/c4ccccc4)CC3)cc(=O)oc12	PDI inh 43.5 (no result: Cneo AK release, miR122 inh, PglD DTNB)
O=C(CSc1nc2ccc([N+](=O)[O-])cc2[nH]1)NC1CCCCCC1	miR122 inh 328.0 (no result: ERp5 block)
O=C1CCCCC(=O)N(c2ccccc2)c2ccccc21	none (no result: ERp5 block)
COc1ccccc1-c1ccc([C@@H]2[C@@H](CO)N(C(=O)C3CC3)[C@H]2C#N)cc1	none (no result: PDI inh, miR122 inh, PvdQ acylase)
O=C(C[C@H]1C[C@H]2c3cc(NC(=O)C4CCC4)ccc3O[C@H]2[C@H](CO)O1)NC1CCCCC1	none (no result: PDI inh, PvdQ acylase)
COc1cc(/C=C2/CCC/C(=C\c3cc(O)c(OC)c(Cl)c3)C2=O)cc(Cl)c1O	miR122 inh 113.4 (no result: ERp5 block)
CC(C)C#Cc1cnc2c(c1)C(=O)N([C@@H](C)CO)C[C@H](C)[C@@H](CN(C)C(=O)Nc1cc(F)ccc1F)O2	none (no result: PDI inh, PvdQ acylase)
COc1cc(C)c(C(C)C)cc1S(=O)(=O)NC1CC(C)(C)NC(C)(C)C1	miR122 inh 128
COC(=O)c1ccc2c(=O)n(CC3CCCO3)c(SCC(=O)Nc3ccccc3OC)nc2c1 (configuration not stated)	miR122 inh 189.5 (no result: ERp5 block)
CCOC(=O)c1c(Nc2ccc(Cl)cc2)sc(/C=C2\C=Nc3ccccc32)c1O	miR122 inh 107!
CCC(=O)N1[C@H](C(=O)NCCCN(C)C)[C@@H](CO)[C@@H]2Cn3c(ccc(-c4ccccc4F)c3=O)[C@@H]21	none (no result: PDI inh, Cneo AK release, miR122 inh, PvdQ acylase, PglD DTNB)
